Tested on: MS2 coat protein
Assay: apparent Kd, MS2 coat protein; higher = weaker binding; RNA-MaP array; FMN 200 µM where present
How it was run: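 Apparent Kd: the median of filtered binding-curve fits from single clusters. Designs were transcribed on Illumina sequencing-chip clusters by stalled E. coli RNA polymerase and titrated with SNAP-549-labelled MS2 coat protein from 0.7 or 1.5 nM, doubling to 3 µM, in 100 mM Tris-HCl pH 7.5, 80 mM KCl, 4 mM MgCl2, BSA, DTT, yeast tRNA and Tween-20. Each series ran without and then with constant ligand, and green signal was normalised to red-channel RNA signal and control-cluster median Fmax.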

[1] = designed as: ON switch for flavin mononucleotide, no ligand
[2] = ligand present: flavin mononucleotide, designed as: ON switch for flavin mononucleotide
[3] = designed as: OFF switch for flavin mononucleotide, no ligand
[4] = ligand present: flavin mononucleotide, designed as: OFF switch for flavin mononucleotide

GCGAUUAAGUAGAAGGUACAAUAUAUAUCAUUGUAAGGAUAUACUUACAUGAGGAUCACCCAUGUUAAAGGAUAUAAUAAUCGC
apparent Kd [1]: 9.08 nM | apparent Kd [2]: 8.98 nM

GCGAUUGCGUAGAAGGUACAAUAUAUUUCAUUGUAAGGAUAUACUUACAUGAGGAUCACCCAUGUUAAAGGAUUUAGCAAUCGC
apparent Kd [1]: 12.4 nM | apparent Kd [2]: 10.3 nM

GCGAUUGCGUAGAAGGUACAAUUUAAUACAUUGUAAGGAUAUACUUACAUGAGGAUCACCCAUGUUAAUGGAAUUUGCAAUCGC
apparent Kd [1]: 16.7 nM | apparent Kd [2]: 10.8 nM

GCGAUUUUGUAAGGAUAUACACGAGUUUUAAGUGUAGAAGGUACUUACAUGAGGAUCACCCAUGUAUAAAUGUAUAAUGGUCGC
apparent Kd [1]: 12.4 nM | apparent Kd [2]: 9.82 nM

GCGCACUAAGUGAGGAUAUCGAUUUCUUUAAGGAUCGAGAAGGCACAUGAGGAUCACCCAUGUUUGACGUGCGC
apparent Kd [3]: 16.9 nM | apparent Kd [4]: 14.5 nM

GCGCAUUUAAGAUUUAUAUAAUUUUCAGAAGGUGAAUAGUCGACAUGAGGAUCACCCAUGUAAUUCAAGGAUAUGAUUUAGCGC
apparent Kd [1]: 59.6 nM | apparent Kd [2]: 10.1 nM

GCGGAACAUGAGGAUCACCCAUGUGGAGGGUGUAAAGGAUAUUAUAGAGAGAAGGUAGGGUAAGAAGGUUGCUGGG
apparent Kd [1]: 843 nM | apparent Kd [2]: 763 nM

GCGGGCCGCGCAGGAUAUACAGGGUACAUGAGGAUCACCCAUGUCCUUGGUGAGAUCAUUUGCCCGUAGAAGGGCGAGGGUCGG
apparent Kd [3]: 44.3 nM | apparent Kd [4]: 114 nM

GCGGGUAAAGCAGGAUAUCUAAUGUCACGGAAACAUGAGGAUCACCCAUGUAGAGAAGGGCUAAGUCAUACAAUUCGAAUUUGC
apparent Kd [3]: 9.04 nM | apparent Kd [4]: 8.24 nM

GCGUAAAAGAUCCUAUUUAUCUACAUGAGGAUCACCCAUGUGCAGGAUAUGCUAUAUUUAAUAUAGCAGAAGGGCAAUAACCGC
apparent Kd [3]: 45.6 nM | apparent Kd [4]: 248 nM

GCGUACAUAUCAGGAUAUCAUUGUAUUGUUUUACUCAGUGUAUACAUGAGGAUCACCCAUGUUCUUGAGAAGGGAUUACUACGC
apparent Kd [3]: 15.1 nM | apparent Kd [4]: 14.1 nM

GCGUAUUAGGUGUAGCUAGUCAUUCAAGAAGGGUGGAGAACAUGAGGAUCACCCAUGUAGUUUAUACAGGAUAUUGAUAUACGC
apparent Kd [1]: 489 nM | apparent Kd [2]: 101 nM

GCGUCAGAAUUAAUUGUGACAGGCAGAAGGCUAUAUCUUAUGUCAGACAUGAGGAUCACCCAUGUAGAGGAUAUGCAGUUACAC
apparent Kd [3]: 10.6 nM | apparent Kd [4]: 17.9 nM

GCGUCAGAAUUAAUUGUGACAUACAGAAGGCAAAAGUUAAGAUCAGACAUGAGGAUCACCCAUGUUGAGGAUAUGUAGAGAAUC
apparent Kd [3]: 10.4 nM | apparent Kd [4]: 8.72 nM

GCGUCAGAAUUAAUUGUGACAUACAGAAGGCAAUAUUAAGGUUAAGACAUGAGGAUCACCCAUGUUGAGGAUAUGUAGUGACGC
apparent Kd [3]: 8.9 nM | apparent Kd [4]: 15.8 nM

GCGUCGAGUGUGAGGAUAUGCUGGUCCUUGGAUCAGCAGAAGGCACAUGAGGAUCACCCAUGUGAAUACGAUGC
apparent Kd [3]: 21.7 nM | apparent Kd [4]: 136 nM

GCGUUCUUGUAGAAGGUACUUUCAACAUCUUAUAAACGCUAGACACAUGAGGAUCACCCAUGUUGUAAGGAUAUACAUGAACGC
apparent Kd [1]: 11.3 nM | apparent Kd [2]: 10.9 nM

GCGUUGUACGAGAAGGCCAAUACAUGAGGAUCACCCAUGUUAAGUUGUUUUGGAGGAUAUCGAUCAUCUACAAUAAUGCAACGC
apparent Kd [3]: 6.74 nM | apparent Kd [4]: 6.03 nM

GCGUUGUCAGGAUAUUAUCCGUGGACAAUAGUCAGACACGGUAAGAAGGGACAUGAGGAUCACCCAUGUCCUCA
apparent Kd [3]: 17.6 nM | apparent Kd [4]: 27.1 nM

GCUAAACAUGAGGAUCACCCAUGUACCGAUCACUAAGGAUAUGGGCGAAUAACGGCUCGGCCAGAAGGUAGAGAUG
apparent Kd [1]: 66.9 nM | apparent Kd [2]: 81.8 nM

GCUCGCGUCGGUUCGCUGGCCUGAGAGGAUAUCCACUGGCAUGUCGACAUGAGGAUCACCCAUGUGGAGAAGGCUCAGGAUAAA
apparent Kd [3]: 311 nM | apparent Kd [4]: 552 nM

GCUCGGCGUCAGAAGGCAGACGCGAAGCGCGUUUGAGGAUAUGACAUGAGGAUCACCCAUGUAGGUGUGCGAAAUUGUAAUCAC
apparent Kd [3]: 301 nM | apparent Kd [4]: 309 nM

GCUCGUCGUGGAAGAGCAAAAGGACAGGAUAUCGCUUAAACAUGAGGAUCACCCAUGUCCGUUAACGAGAAGGGUCGAAUAAAU
apparent Kd [1]: 138 nM | apparent Kd [2]: 24.3 nM

GCUCUACAUGAGGAUCACCCAUGUCCAUCCGCACGAGGAUAUGCAUGGGCGAAAGCUGGUGCAGAAGGCGUGGGAC
apparent Kd [1]: 190 nM | apparent Kd [2]: 98.8 nM

GCUGACGAUGUAGGAUAUCAGUAUAAUAAAUACUGAGAAGGACAUGAGGAUCACCCAUGUACUCAACGUCAGCAGAGGAAACUC
apparent Kd [3]: 17.8 nM | apparent Kd [4]: 22.5 nM

GCUGCAUAGGCAGGAUAUGCAAACAUGAGAUGAAAAUACAUCUCAUGUACAUGAGGAUCACCCAUGUAGAAGGGCCUGUGCAGU
apparent Kd [3]: 14.9 nM | apparent Kd [4]: 15.5 nM

GCUGCAUAGGCAGGAUAUGCAAUAAUUUGAAUAAAAUAUAACAAAUUAACAUGAGGAUCACCCAUGUAGAAGGGCCUGUGCAGU
apparent Kd [3]: 17.5 nM | apparent Kd [4]: 19.4 nM
